Measurements: ChEMBL document CHEMBL1143542, “Structure-activity relationships of bivalent aminoglycosides and evaluation of their microbiological activities” (2005)

Key:
Pseudomonas aeruginosa [1] = test: Susceptibility testing against Pseudomonas aeruginosa PAE_NUH01; R=Resistant; type: functional, organism-based
Summary of the method: (§1)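 Disk diffusion susceptibility profiling of P. aeruginosa reference and clinical isolates against empirically used antipseudomonal antibiotics. Each isolate was categorised as susceptible, intermediate or resistant.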

Pseudomonas aeruginosa [2] = test: Susceptibility testing against Pseudomonas aeruginosa PAE_NUH02; R=Resistant; type: functional, organism-based; summary of the method: as §1
Pseudomonas aeruginosa [3] = test: Susceptibility testing against Pseudomonas aeruginosa PAE_NUH03; R=Resistant; type: functional, organism-based; summary of the method: as §1
Pseudomonas aeruginosa [4] = test: Susceptibility testing against Pseudomonas aeruginosa PAE_NUH04; R=Resistant; type: functional, organism-based; summary of the method: as §1
Pseudomonas aeruginosa [5] = test: Susceptibility testing against Pseudomonas aeruginosa PAE_NUH05; R=Resistant; type: functional, organism-based; summary of the method: as §1
Pseudomonas aeruginosa [6] = test: Susceptibility testing against Pseudomonas aeruginosa PAE_NUH06; R=Resistant; type: functional, organism-based; summary of the method: as §1
Pseudomonas aeruginosa [7] = test: Susceptibility testing against Pseudomonas aeruginosa PAE_NUH07; R=Resistant; type: functional, organism-based; summary of the method: as §1
Pseudomonas aeruginosa [8] = test: Susceptibility testing against Pseudomonas aeruginosa PAE_NUH18; R=Resistant; type: functional, organism-based; summary of the method: as §1
Pseudomonas aeruginosa [9] = test: Susceptibility testing against Pseudomonas aeruginosa PAE_NUH19; R=Resistant; type: functional, organism-based; summary of the method: as §1
Pseudomonas aeruginosa [10] = test: Susceptibility testing against Pseudomonas aeruginosa PAE_NUH20; R=Resistant; type: functional, organism-based; summary of the method: as §1
Pseudomonas aeruginosa [11] = test: Susceptibility testing against Pseudomonas aeruginosa PAE_NUH21; R=Resistant; type: functional, organism-based; summary of the method: as §1
Pseudomonas aeruginosa [12] = test: Susceptibility testing against Pseudomonas aeruginosa PAE_NUH22; R=Resistant; type: functional, organism-based; summary of the method: as §1
Pseudomonas aeruginosa [13] = test: Susceptibility testing against Pseudomonas aeruginosa PAE_NUH23; R=Resistant; type: functional, organism-based; summary of the method: as §1
Pseudomonas aeruginosa [14] = test: Susceptibility testing against Pseudomonas aeruginosa PAE_NUH24; R=Resistant; type: functional, organism-based; summary of the method: as §1
Pseudomonas aeruginosa [15] = test: Susceptibility testing against Pseudomonas aeruginosa PAE_NUH25; R=Resistant; type: functional, organism-based; summary of the method: as §1
Pseudomonas aeruginosa [16] = test: Susceptibility testing against Pseudomonas aeruginosa ATCC 27853; S=Susceptible; type: functional, organism-based
Summary of the method: (§2)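 Disk diffusion susceptibility profiling against a panel of empirically used antipseudomonal antibiotics. Each strain was categorised as susceptible (S) or intermediate (I).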

Pseudomonas aeruginosa [17] = test: Susceptibility testing against Pseudomonas aeruginosa PAE_NUH17; S=Susceptible; type: functional, organism-based; summary of the method: as §2
Pseudomonas aeruginosa [18] = test: Susceptibility testing against Pseudomonas aeruginosa PAE_NUH22; S=Susceptible; type: functional, organism-based; summary of the method: as §2
Pseudomonas aeruginosa [19] = test: Susceptibility testing against Pseudomonas aeruginosa PAE_NUH23; S=Susceptible; type: functional, organism-based; summary of the method: as §2
Pseudomonas aeruginosa [20] = test: Susceptibility testing against Pseudomonas aeruginosa PAE_NUH24; S=Susceptible; type: functional, organism-based; summary of the method: as §2
Pseudomonas aeruginosa [21] = test: Susceptibility testing against Pseudomonas aeruginosa PAE_NUH25; S=Susceptible; type: functional, organism-based; summary of the method: as §2
Pseudomonas aeruginosa [22] = test: Susceptibility testing against Pseudomonas aeruginosa PAE_NUH04; S=Susceptible; type: functional, organism-based; summary of the method: as §2
Pseudomonas aeruginosa [23] = test: Susceptibility testing against Pseudomonas aeruginosa PAE_NUH05; S=Susceptible; type: functional, organism-based; summary of the method: as §2
Pseudomonas aeruginosa [24] = test: Susceptibility testing against Pseudomonas aeruginosa PAE_NUH06; S=Susceptible; type: functional, organism-based; summary of the method: as §2
Pseudomonas aeruginosa [25] = test: Susceptibility testing against Pseudomonas aeruginosa PAE_NUH18; S=Susceptible; type: functional, organism-based; summary of the method: as §2
Pseudomonas aeruginosa [26] = test: Susceptibility testing against Pseudomonas aeruginosa PAE_NUH19; S=Susceptible; type: functional, organism-based; summary of the method: as §2
Pseudomonas aeruginosa [27] = test: Susceptibility testing against Pseudomonas aeruginosa PAE_NUH20; S=Susceptible; type: functional, organism-based; summary of the method: as §2
Pseudomonas aeruginosa [28] = test: Susceptibility testing against Pseudomonas aeruginosa PAE_NUH21; S=Susceptible; type: functional, organism-based; summary of the method: as §2
Pseudomonas aeruginosa [29] = test: Susceptibility testing against Pseudomonas aeruginosa PAE_NUH03; S=Susceptible; type: functional, organism-based; summary of the method: as §2
Staphylococcus aureus [30] = test: In vitro minimum inhibitory concentration against Staphylococcus aureus MRSA 3359; type: functional
Summary of the method: (§3)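 Broth microdilution following CLSI M100-S12. Stocks were 10 mg/mL in water, diluted in Mueller–Hinton broth to a top level of 128, then serially 2-fold in plates. Bacteria in cation-adjusted Mueller–Hinton broth were mixed 1:1 with drug and incubated 16–20 h at 35 °C. MIC was the lowest concentration with no visible growth. Run in duplicate with no-antibiotic and no-inoculum (sterility) controls.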

Pseudomonas aeruginosa [31] = test: In vitro minimum inhibitory concentration against Pseudomonas aeruginosa ATCC 27853; type: functional; summary of the method: as §3
Staphylococcus aureus [32] = test: In vitro minimum inhibitory concentration against Staphylococcus aureus ATCC 29213; type: functional; summary of the method: as §3
Pseudomonas aeruginosa [33] = test: Minimum inhibitory concentration against Pseudomonas aeruginosa PAE_NUH01; type: functional; summary of the method: as §3
Pseudomonas aeruginosa [34] = test: Minimum inhibitory concentration against Pseudomonas aeruginosa PAE_NUH02; type: functional; summary of the method: as §3
Pseudomonas aeruginosa [35] = test: Minimum inhibitory concentration against Pseudomonas aeruginosa PAE_NUH03; type: functional; summary of the method: as §3
Pseudomonas aeruginosa [36] = test: Minimum inhibitory concentration against Pseudomonas aeruginosa PAE_NUH04; type: functional; summary of the method: as §3
Pseudomonas aeruginosa [37] = test: Minimum inhibitory concentration against Pseudomonas aeruginosa PAE_NUH05; type: functional; summary of the method: as §3
Pseudomonas aeruginosa [38] = test: Minimum inhibitory concentration against Pseudomonas aeruginosa PAE_NUH06; type: functional; summary of the method: as §3
Pseudomonas aeruginosa [39] = test: Minimum inhibitory concentration against Pseudomonas aeruginosa PAE_NUH07; type: functional; summary of the method: as §3
Pseudomonas aeruginosa [40] = test: Minimum inhibitory concentration against Pseudomonas aeruginosa PAE_NUH17; type: functional; summary of the method: as §3
Pseudomonas aeruginosa [41] = test: Minimum inhibitory concentration against Pseudomonas aeruginosa PAE_NUH18; type: functional; summary of the method: as §3
Pseudomonas aeruginosa [42] = test: Minimum inhibitory concentration against Pseudomonas aeruginosa PAE_NUH19; type: functional; summary of the method: as §3
Pseudomonas aeruginosa [43] = test: Minimum inhibitory concentration against Pseudomonas aeruginosa PAE_NUH21; type: functional; summary of the method: as §3
Pseudomonas aeruginosa [44] = test: Minimum inhibitory concentration against Pseudomonas aeruginosa PAE_NUH22; type: functional; summary of the method: as §3
Enterococcus faecalis = test: In vitro minimum inhibitory concentration against Enterococcus faecalis 29212; type: functional; summary of the method: as §3
Escherichia coli = test: In vitro minimum inhibitory concentration against Escherichia coli ATCC 25922; type: functional; summary of the method: as §3
Pseudomonas aeruginosa [45] = test: Minimum inhibitory concentration against Pseudomonas aeruginosa PAE_NUH23; type: functional; summary of the method: as §3
Pseudomonas aeruginosa [46] = test: Minimum inhibitory concentration against Pseudomonas aeruginosa PAE_NUH24; type: functional; summary of the method: as §3
Pseudomonas aeruginosa [47] = test: Minimum inhibitory concentration against Pseudomonas aeruginosa PAE_NUH25; type: functional; summary of the method: as §3
Pseudomonas aeruginosa [48] = test: Minimum inhibitory concentration against Pseudomonas aeruginosa ATCC 27853; type: functional; summary of the method: as §3
Pseudomonas aeruginosa [49] = test: In vitro minimum inhibitory concentration against Pseudomonas aeruginosa PAO-1 Minimum inhibitory concentration against Pseudomonas aeruginosa PAO-1; type: functional; summary of the method: as §3
Pseudomonas aeruginosa [50] = test: Minimum inhibitory concentration against Pseudomonas aeruginosa PAE_NUH20; type: functional; summary of the method: as §3

C[C@H]1[C@H](NC(=O)/C(=N\OC(C)(C)C(=O)O)c2csc(N)n2)C(=O)N1S(=O)(=O)O
Susceptible: Activity (Pseudomonas aeruginosa [16]) | Activity (Pseudomonas aeruginosa [17])
Resistant: Activity (Pseudomonas aeruginosa [1]) | Activity (Pseudomonas aeruginosa [2]) | Activity (Pseudomonas aeruginosa [3]) | Activity (Pseudomonas aeruginosa [4]) | Activity (Pseudomonas aeruginosa [5]) | Activity (Pseudomonas aeruginosa [6]) | Activity (Pseudomonas aeruginosa [7]) | Activity (Pseudomonas aeruginosa [8]) | Activity (Pseudomonas aeruginosa [9]) | Activity (Pseudomonas aeruginosa [10]) | Activity (Pseudomonas aeruginosa [11]) | Activity (Pseudomonas aeruginosa [12]) | Activity (Pseudomonas aeruginosa [13]) | Activity (Pseudomonas aeruginosa [14]) | Activity (Pseudomonas aeruginosa [15])

CCN1CCN(C(=O)N[C@@H](C(=O)N[C@@H]2C(=O)N3[C@@H]2SC(C)(C)[C@@H]3C(=O)O)c2ccccc2)C(=O)C1=O.C[C@]1(Cn2ccnn2)[C@H](C(=O)O)N2C(=O)C[C@H]2S1(=O)=O
Susceptible: Activity (Pseudomonas aeruginosa [18]) | Activity (Pseudomonas aeruginosa [19]) | Activity (Pseudomonas aeruginosa [20]) | Activity (Pseudomonas aeruginosa [21]) | Activity (Pseudomonas aeruginosa [16]) | Activity (Pseudomonas aeruginosa [22]) | Activity (Pseudomonas aeruginosa [23]) | Activity (Pseudomonas aeruginosa [24]) | Activity (Pseudomonas aeruginosa [17]) | Activity (Pseudomonas aeruginosa [25]) | Activity (Pseudomonas aeruginosa [26]) | Activity (Pseudomonas aeruginosa [27]) | Activity (Pseudomonas aeruginosa [28]) | Activity (Pseudomonas aeruginosa [29])
Resistant: Activity (Pseudomonas aeruginosa [1]) | Activity (Pseudomonas aeruginosa [2]) | Activity (Pseudomonas aeruginosa [7])

NC[C@H]1O[C@H](O[C@H]2[C@H](OC[C@H](O)CNCCCCNC[C@@H](O)CO[C@@H]3[C@@H](O)[C@H](N)C[C@H](N)[C@H]3O[C@H]3O[C@H](CN)[C@@H](O)[C@H](O)[C@H]3N)[C@@H](O)[C@H](N)C[C@@H]2N)[C@H](N)[C@@H](O)[C@@H]1O
3.1 µg/mL: MIC (Pseudomonas aeruginosa [36]) | MIC (Pseudomonas aeruginosa [37]) | MIC (Pseudomonas aeruginosa [39])
1 µg/mL: MIC (Staphylococcus aureus [32]) | MIC (Pseudomonas aeruginosa [48])
32 µg/mL: MIC (Pseudomonas aeruginosa [40])
4 µg/mL: MIC (Pseudomonas aeruginosa [31]) | MIC (Escherichia coli)
6.3 µg/mL: MIC (Pseudomonas aeruginosa [33]) | MIC (Pseudomonas aeruginosa [34]) | MIC (Pseudomonas aeruginosa [35]) | MIC (Pseudomonas aeruginosa [38])
> 50 µg/mL: MIC (Enterococcus faecalis)
16 µg/mL: MIC (Staphylococcus aureus [30]) | MIC (Pseudomonas aeruginosa [43]) | MIC (Pseudomonas aeruginosa [44]) | MIC (Pseudomonas aeruginosa [45]) | MIC (Pseudomonas aeruginosa [46]) | MIC (Pseudomonas aeruginosa [50])
8 µg/mL: MIC (Pseudomonas aeruginosa [41]) | MIC (Pseudomonas aeruginosa [42]) | MIC (Pseudomonas aeruginosa [47])
2 µg/mL: MIC (Pseudomonas aeruginosa [49])
